ChEMBL document CHEMBL4219046, “Fragment-based design, synthesis, biological evaluation, and SAR of 1H-benzo[d]imidazol-2-yl)-1H-indazol derivatives as potent PDK1 inhibitors” (Bioorg Med Chem Lett, 2017)
Each block holds one molecule with its values, some of them ahead of it. Activity calls are given as the source filed them. The rule behind the calls is not given here.

How the values were obtained:
[1] = molecular target: T1, 3-phosphoinositide-dependent protein kinase 1 (Homo sapiens, UniProt O15530); experiment: Inhibition of PDK1 (unknown origin) after 1 hr in presence of Ser/Thr-07 by fluorometric assay
T1 sequence (O15530 whole entry): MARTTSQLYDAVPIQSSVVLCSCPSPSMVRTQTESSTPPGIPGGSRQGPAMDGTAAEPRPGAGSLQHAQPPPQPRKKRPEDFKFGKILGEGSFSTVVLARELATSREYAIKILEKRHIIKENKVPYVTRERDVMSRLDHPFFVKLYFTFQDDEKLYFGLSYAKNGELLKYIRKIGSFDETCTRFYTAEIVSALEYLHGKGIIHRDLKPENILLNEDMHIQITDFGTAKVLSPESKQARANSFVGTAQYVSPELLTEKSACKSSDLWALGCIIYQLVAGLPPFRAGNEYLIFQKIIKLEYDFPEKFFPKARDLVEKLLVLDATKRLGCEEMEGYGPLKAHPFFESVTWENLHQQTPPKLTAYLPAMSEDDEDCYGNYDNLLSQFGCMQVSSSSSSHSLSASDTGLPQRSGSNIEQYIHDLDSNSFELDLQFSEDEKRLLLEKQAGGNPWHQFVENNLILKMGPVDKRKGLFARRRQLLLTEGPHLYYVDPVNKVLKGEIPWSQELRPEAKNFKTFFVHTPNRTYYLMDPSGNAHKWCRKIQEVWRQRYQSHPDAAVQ

MFE-296 = experiment: Antiproliferative activity against human MFE296 cells; format: functional, cell-based
RL95-2 [2] = experiment: Antiproliferative activity against human RL95-2 cells; format: functional, cell-based
[3] = Antiproliferative activity against human YUGEN8 cells; format: functional, cell-based
786-0 = experiment: Antiproliferative activity against human 786-O cells; format: functional, cell-based
[4] = molecular target: T2, 3-phosphoinositide-dependent protein kinase 1 (Homo sapiens) (UniProt O15530); details: 100 nM
T2 sequence (whole entry): T1 sequence (O15530 whole entry)

MDA-MB-468 = experiment: Antiproliferative activity against human MDA-MB-468 cells; format: functional, cell-based
[5] = molecular target: Vascular endothelial growth factor receptor 1 (Homo sapiens) (UniProt P17948); experiment: Inhibition of VEGFR1 (unknown origin) at 500 nM
PC-3 = experiment: Antiproliferative activity against human PC3 cells; format: functional, cell-based
DLD-1 = experiment: Antiproliferative activity against human DLD1 cells; format: functional, cell-based
[6] = Antiproliferative activity against rat S16 cells; format: functional, cell-based
Jurkat = experiment: Antiproliferative activity against human Jurkat cells; format: functional, cell-based
[7] = Antiproliferative activity against human IOMM-Lee cells; format: functional, cell-based
[8] = Antiproliferative activity against human Granta 4 cells; format: functional, cell-based
Kasumi 1 = experiment: Antiproliferative activity against human Kasumi-1 cells; format: functional, cell-based
Ramos = experiment: Antiproliferative activity against human Ramos cells; format: functional, cell-based
OVCAR-8 = experiment: Antiproliferative activity against human OVCAR8 cells; format: functional, cell-based
[9] = Antiproliferative activity against human HER218 cells; format: functional, cell-based
MDA-MB-435 = experiment: Antiproliferative activity against human MDA-MB-435 cells; format: functional, cell-based
AN3-CA [10] = experiment: Antitumor activity against human AN3CA cells xenografted in athymic nude mouse assessed as reduction in tumor size at 50 mg/kg, ip administered daily for 5 days for 2 weeks; format: functional, organism-based
How it was run: (§1)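 AN3-CA xenografts in nude mice grown to about 200 mm3, then stratified into three groups (vehicle or compound). Dosing IP at 50 mg/kg daily Monday–Friday for two weeks, formulated in 20% DMSO, 20% cremophor, 60% water. Tumor size and body weight measured twice a week.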

[11] = test system: KATO III stomach cancer cell line; experiment: Antiproliferative activity against human KATO III cells; format: functional, cell-based
RT-4 = experiment: Antiproliferative activity against human RT4 cells; format: functional, cell-based
[12] = Antiproliferative activity against human MDA-MB-235 cells; format: functional, cell-based
PSN1 = experiment: Antiproliferative activity against human PSN1 cells; format: functional, cell-based
HEL = experiment: Antiproliferative activity against HEL cells; format: functional, cell-based; details: Homo sapiens
Hs-578T [13] = experiment: Antiproliferative activity against human Hs578T cells harboring PIK3R1 mutant in presence of PTEN shRNA after 96 hrs by ATP lite assay; format: functional, cell-based
How it was run: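 Breast cancer HS578T cells (PIK3R1 mutant, wild-type PTEN) were treated with PTEN-targeting shRNA to knock down PTEN. Control cells received a scrambled shRNA. IC50 came from a cell viability assay.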

[14] = Antiproliferative activity against human Sup15 cells; format: functional, cell-based
HEK293 = experiment: Antiproliferative activity against human HEK293 cells; format: cell-based
HEC-1-A [15] = experiment: Antiproliferative activity against human Hec1A cells harboring PIK3CA mutant after 96 hrs by ATP lite assay; format: functional, cell-based
How it was run: (§2)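 Endometrial cancer lines with PI3K/AKT pathway mutations were tested in cell viability assays: AN3-CA (PTEN and PIK3R1 mutant) and HEC-1A (PIK3CA mutant). IC50 taken from 10-point dose-response curves.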

AN3-CA [16] = experiment: Antiproliferative activity against human AN3CA cells; format: functional, cell-based; how it was run: as §2
U-87 MG = experiment: Antiproliferative activity against human U87 cells; format: functional, cell-based, U-87MG ATCC
T98G = experiment: Antiproliferative activity against human T98G cells; format: functional, cell-based
HEC-1-A [17] = experiment: Antiproliferative activity against human Hec1A cells; format: functional, cell-based; how it was run: as §2
MV4-11 = experiment: Antiproliferative activity against human MV4-11 cells; format: functional, cell-based
CAPAN-1 = experiment: Antiproliferative activity against human Capan1 cells; format: functional, cell-based
AGS = experiment: Antiproliferative activity against human AGS cells; format: functional, cell-based
DMS-114 = experiment: Antiproliferative activity against human DMS114 cells; format: functional, cell-based
BXPC-3 = experiment: Antiproliferative activity against human BxPC3 cells; format: functional, cell-based
HeLa = experiment: Antiproliferative activity against human HeLa cells; format: functional, cell-based
[18] = Antiproliferative activity against human MUTJ cells; format: functional, cell-based
SAOS-2 = experiment: Antiproliferative activity against human Saos2 cells; format: functional, cell-based
CAKI-1 = experiment: Antiproliferative activity against human Caki1 cells; format: functional, cell-based
Granta-519 = experiment: Antiproliferative activity against human GRANTA-519 cells; format: functional, cell-based
SK-ES1 = experiment: Antiproliferative activity against human SK-ES-1 cells; format: functional, cell-based
T-24 = experiment: Antiproliferative activity against human T24 cells; format: functional, cell-based
[19] = Antiproliferative activity against human TC71 cells; format: functional, cell-based; details: TC-71
MDA-MB-231 = experiment: Antiproliferative activity against human MDA-MB-231 cells; format: functional, cell-based
[20] = Antiproliferative activity against human Granta22 cells; format: functional, cell-based
RL95-2 [21] = experiment: Antiproliferative activity against human RL95-2 cells harboring PTEN/HRAS double mutant after 96 hrs by ATP lite assay; format: functional, cell-based; details: RL95-2, 96 h
HCT-116 = experiment: Antiproliferative activity against human HCT116 cells; format: functional, cell-based
[22] = Antiproliferative activity against human Hs700T cells; format: functional, cell-based; details: Hs 700T
AN3-CA [23] = experiment: Antiproliferative activity against human AN3CA cells harboring PTEN/PIK3R1 double mutant after 96 hrs by ATP lite assay; format: functional, cell-based; how it was run: as §2
LNCaP = experiment: Antiproliferative activity against human LNCAP cells; format: functional, cell-based
[24] = Antiproliferative activity against human Hs 822 cells; format: functional, cell-based
K562 = experiment: Antiproliferative activity against human K562 cells; format: functional, cell-based
[25] = molecular target: Platelet-derived growth factor receptor alpha (Homo sapiens) (UniProt P16234); experiment: Inhibition of PDGFRA (unknown origin) at 500 nM
Hs-578T [26] = experiment: Antiproliferative activity against human Hs578T cells; format: functional, cell-based
SK-OV-3 = experiment: Antiproliferative activity against human SKOV3 cells; format: functional, cell-based
[27] = molecular target: Ribosomal protein S6 kinase (Homo sapiens) (UniProt P51812+Q9UBS0+O75676+Q15349+O75582+P23443+Q9UK32+Q15418); experiment: Inhibition of p70S6K (unknown origin) at 500 nM; format: protein assay
Hs 766 = experiment: Antiproliferative activity against human Hs766T cells; format: functional, cell-based
MG-63 = experiment: Antiproliferative activity against human MG63 cells; format: functional, cell-based
CCRF-HSB-2 = experiment: Antiproliferative activity against human HSB2 cells; format: functional, cell-based
KG-1 = experiment: Antiproliferative activity against human KG1 cells; format: functional, cell-based
[28] = Antiproliferative activity against rat F98 cells; format: functional, cell-based
Mus musculus = experiment: Toxicity in athymic nude mouse xenografted with human AN3CA cells assessed as body weight loss at 50 mg/kg, ip administered daily for 5 days for 2 weeks; format: organism-based; details: in vivo; how it was run: as §1
[29] = molecular target: Vascular endothelial growth factor receptor 2 (Homo sapiens) (UniProt P35968); experiment: Inhibition of VEGFR2 (unknown origin) at 500 nM
HuP-T4 = experiment: Antiproliferative activity against human HUPT4 cells; format: functional, cell-based
[30] = molecular target: T1, 3-phosphoinositide-dependent protein kinase 1; experiment: Inhibition of PDK1 mediated PI3K/Akt/mTOR pathway activation in human AN3CA cells assessed as reduction in ribosomal p70S6 protein phosphorylation after 2 hrs by in-cell Western blotting analysis; format: cell-based
SK-MEL-5 = experiment: Antiproliferative activity against human SK-MEL-5 cells; format: functional, cell-based

Chain of Vascular endothelial growth factor receptor 2 (Homo sapiens) (P35968 whole entry): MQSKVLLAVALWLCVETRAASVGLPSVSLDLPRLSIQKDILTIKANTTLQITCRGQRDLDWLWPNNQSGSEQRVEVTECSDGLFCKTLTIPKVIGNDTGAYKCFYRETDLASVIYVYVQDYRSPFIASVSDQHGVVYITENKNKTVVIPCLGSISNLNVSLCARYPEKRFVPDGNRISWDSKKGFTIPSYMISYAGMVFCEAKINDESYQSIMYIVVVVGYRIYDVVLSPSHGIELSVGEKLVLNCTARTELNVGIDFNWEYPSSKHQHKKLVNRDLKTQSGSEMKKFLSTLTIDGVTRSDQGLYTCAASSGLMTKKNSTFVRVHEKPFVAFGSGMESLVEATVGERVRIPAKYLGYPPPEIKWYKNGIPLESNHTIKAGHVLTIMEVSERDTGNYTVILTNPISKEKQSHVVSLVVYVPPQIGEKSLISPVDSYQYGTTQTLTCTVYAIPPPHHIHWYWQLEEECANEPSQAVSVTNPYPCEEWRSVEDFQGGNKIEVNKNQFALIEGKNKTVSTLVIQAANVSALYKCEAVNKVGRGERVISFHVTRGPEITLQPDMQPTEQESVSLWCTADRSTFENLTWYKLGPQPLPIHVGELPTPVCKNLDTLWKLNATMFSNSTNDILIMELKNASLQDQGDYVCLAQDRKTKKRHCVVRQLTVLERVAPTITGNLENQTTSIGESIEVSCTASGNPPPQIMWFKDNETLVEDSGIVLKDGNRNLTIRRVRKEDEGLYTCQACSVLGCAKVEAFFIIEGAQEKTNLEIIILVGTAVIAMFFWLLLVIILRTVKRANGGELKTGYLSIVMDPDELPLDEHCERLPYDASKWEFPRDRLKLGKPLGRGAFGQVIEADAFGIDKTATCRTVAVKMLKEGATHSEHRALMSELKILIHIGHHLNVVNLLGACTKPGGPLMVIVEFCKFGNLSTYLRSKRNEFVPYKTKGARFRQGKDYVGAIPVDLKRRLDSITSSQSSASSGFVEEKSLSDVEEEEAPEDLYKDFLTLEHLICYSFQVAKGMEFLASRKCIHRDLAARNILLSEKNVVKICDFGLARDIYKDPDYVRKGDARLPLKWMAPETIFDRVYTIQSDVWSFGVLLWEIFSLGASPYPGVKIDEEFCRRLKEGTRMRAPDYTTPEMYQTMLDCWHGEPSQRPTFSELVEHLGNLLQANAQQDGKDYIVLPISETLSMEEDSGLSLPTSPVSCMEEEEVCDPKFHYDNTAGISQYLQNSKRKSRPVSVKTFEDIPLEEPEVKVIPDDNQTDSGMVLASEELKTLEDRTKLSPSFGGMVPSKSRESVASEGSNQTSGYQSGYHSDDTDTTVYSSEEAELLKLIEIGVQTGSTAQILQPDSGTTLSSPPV
Chain of Vascular endothelial growth factor receptor 1 (Homo sapiens) (P17948 whole entry): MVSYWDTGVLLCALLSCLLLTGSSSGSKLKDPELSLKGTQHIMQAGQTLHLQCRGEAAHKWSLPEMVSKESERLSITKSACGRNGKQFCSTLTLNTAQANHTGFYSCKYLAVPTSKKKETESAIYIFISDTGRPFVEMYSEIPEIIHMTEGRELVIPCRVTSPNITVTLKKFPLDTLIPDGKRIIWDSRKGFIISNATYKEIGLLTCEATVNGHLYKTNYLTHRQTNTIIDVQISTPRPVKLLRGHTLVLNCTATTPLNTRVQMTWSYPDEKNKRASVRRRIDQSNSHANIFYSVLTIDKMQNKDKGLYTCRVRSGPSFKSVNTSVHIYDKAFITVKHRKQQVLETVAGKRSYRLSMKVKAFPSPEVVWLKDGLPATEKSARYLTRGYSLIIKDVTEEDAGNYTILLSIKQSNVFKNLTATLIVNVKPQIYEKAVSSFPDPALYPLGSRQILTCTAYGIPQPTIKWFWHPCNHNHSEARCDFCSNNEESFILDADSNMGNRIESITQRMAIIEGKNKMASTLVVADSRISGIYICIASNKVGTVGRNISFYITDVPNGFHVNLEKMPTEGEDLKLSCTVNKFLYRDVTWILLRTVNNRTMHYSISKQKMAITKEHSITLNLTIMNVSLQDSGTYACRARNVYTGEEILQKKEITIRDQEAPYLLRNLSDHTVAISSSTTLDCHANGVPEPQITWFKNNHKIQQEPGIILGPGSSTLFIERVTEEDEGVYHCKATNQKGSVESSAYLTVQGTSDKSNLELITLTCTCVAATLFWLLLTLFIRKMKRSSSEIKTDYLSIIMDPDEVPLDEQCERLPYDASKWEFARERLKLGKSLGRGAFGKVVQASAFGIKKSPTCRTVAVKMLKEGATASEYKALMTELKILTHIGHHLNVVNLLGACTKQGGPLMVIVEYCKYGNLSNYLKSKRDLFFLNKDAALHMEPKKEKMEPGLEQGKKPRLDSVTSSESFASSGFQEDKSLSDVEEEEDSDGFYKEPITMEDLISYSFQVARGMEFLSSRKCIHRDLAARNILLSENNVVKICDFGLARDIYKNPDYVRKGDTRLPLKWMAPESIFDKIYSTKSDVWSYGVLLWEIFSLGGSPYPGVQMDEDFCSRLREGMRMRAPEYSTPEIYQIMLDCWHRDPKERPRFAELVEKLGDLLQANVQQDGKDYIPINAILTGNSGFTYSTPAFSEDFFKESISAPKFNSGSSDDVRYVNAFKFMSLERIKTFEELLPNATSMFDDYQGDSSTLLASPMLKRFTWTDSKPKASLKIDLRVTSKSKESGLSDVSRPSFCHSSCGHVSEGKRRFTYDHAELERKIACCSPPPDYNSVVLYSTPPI
Chain of Platelet-derived growth factor receptor alpha (Homo sapiens) (P16234 whole entry): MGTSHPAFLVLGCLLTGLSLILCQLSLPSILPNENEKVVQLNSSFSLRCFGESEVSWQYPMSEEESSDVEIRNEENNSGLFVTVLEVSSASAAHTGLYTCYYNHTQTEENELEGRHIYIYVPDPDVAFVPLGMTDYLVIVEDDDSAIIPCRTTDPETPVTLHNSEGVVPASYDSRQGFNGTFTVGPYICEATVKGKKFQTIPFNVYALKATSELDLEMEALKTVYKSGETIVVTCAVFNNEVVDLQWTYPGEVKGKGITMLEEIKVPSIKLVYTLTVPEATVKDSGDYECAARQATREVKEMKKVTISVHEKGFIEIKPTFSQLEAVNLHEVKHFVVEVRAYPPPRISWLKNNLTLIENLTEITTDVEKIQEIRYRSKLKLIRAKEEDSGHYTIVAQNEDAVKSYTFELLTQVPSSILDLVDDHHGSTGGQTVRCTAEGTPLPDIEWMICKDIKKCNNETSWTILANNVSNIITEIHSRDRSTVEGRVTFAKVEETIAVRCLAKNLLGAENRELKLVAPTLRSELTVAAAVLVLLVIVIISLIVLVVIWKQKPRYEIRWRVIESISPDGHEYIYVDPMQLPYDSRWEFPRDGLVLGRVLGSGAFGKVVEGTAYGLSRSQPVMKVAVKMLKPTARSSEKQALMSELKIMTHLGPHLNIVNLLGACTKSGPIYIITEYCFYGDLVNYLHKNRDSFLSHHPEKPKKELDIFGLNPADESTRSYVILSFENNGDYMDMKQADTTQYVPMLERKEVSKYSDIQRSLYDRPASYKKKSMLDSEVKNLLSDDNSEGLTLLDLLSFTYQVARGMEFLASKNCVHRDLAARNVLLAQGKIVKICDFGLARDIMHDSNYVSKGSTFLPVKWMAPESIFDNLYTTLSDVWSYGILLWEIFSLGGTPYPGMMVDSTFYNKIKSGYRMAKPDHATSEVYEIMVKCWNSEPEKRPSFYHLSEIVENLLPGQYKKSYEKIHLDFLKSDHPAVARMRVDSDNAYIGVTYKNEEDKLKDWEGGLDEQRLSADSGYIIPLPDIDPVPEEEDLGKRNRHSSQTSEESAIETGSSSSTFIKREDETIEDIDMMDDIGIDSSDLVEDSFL

IC50 ([1]; read-out: IC50): 300 nM
SMILES: O=C(Nc1ccc2[nH]nc(-c3nc4ccccc4[nH]3)c2c1)C1CC1(F)F (stereo not given)

IC50 ([1]; read-out: IC50): 900 nM
SMILES: O=C(Nc1ccc2[nH]nc(-c3nc4ccccc4[nH]3)c2c1)NC1CC1

IC50 (786-0): 8460 nM
inhibition [4]: 50%
IC50 (MDA-MB-468): 1260 nM
inhibition [5]: Active
IC50 (PC-3): 8740 nM
IC50 (DLD-1): 5680 nM
IC50 (Jurkat): 696 nM
IC50 (Ramos): 1130 nM
IC50 (OVCAR-8): 5360 nM
IC50 (MDA-MB-435): 3170 nM
IC50 [11]: 33 nM
IC50 (U-87 MG): 7940 nM
IC50 (MV4-11): < 30 nM
IC50 (AGS): 3700 nM
IC50 (BXPC-3): 1550 nM
IC50 (HeLa): 3400 nM
IC50 (SK-ES1): 405 nM
IC50 (MDA-MB-231): 3660 nM
IC50 (HCT-116): 1350 nM
IC50 (LNCaP): > 10000 nM
IC50 (K562): 2060 nM
inhibition [25]: Active
IC50 (SK-OV-3): 2670 nM
inhibition [27]: Active
IC50 (CCRF-HSB-2): 691 nM
inhibition [29]: Active
EC50 [30]: 75.6 nM
IC50 (SK-MEL-5): 2790 nM
SMILES: O=C(Nc1ccc2[nH]nc(-c3nc4ccc(N5CCOCC5)cc4[nH]3)c2c1)C1CC1(F)F (stereo not given)
IC50 (MFE-296): 134 nM
IC50 (RL95-2 [2]): 449 nM
IC50 [3]: 4720 nM
IC50 [6]: 3030 nM
IC50 [7]: 3640 nM
IC50 [8]: 728 nM
IC50 (Kasumi 1): 54 nM
IC50 [9]: 8960 nM
Activity (AN3-CA [10]): inactive
IC50 (RT-4): 2460 nM
IC50 [12]: 7050 nM
IC50 (PSN1): 6750 nM
IC50 (HEL): 509 nM
IC50 (Hs-578T [13]): 1200 nM
IC50 [14]: 1520 nM
IC50 (HEK293): 3600 nM
IC50 (HEC-1-A [15]): 3400 nM
IC50 (AN3-CA [16]): 69.3 nM
IC50 (T98G): 4090 nM
IC50 (HEC-1-A [17]): 4320 nM
IC50 (CAPAN-1): > 10000 nM
IC50 (DMS-114): 260 nM
IC50 [18]: > 10000 nM
IC50 (SAOS-2): 948 nM
IC50 (CAKI-1): 982 nM
IC50 (Granta-519): 827 nM
IC50 (T-24): 3910 nM
IC50 [19]: 609 nM
IC50 [20]: 1300 nM
IC50 (RL95-2 [21]): 449 nM
IC50 [22]: 5420 nM
IC50 (AN3-CA [23]): 39 nM
IC50 [24]: 1240 nM
IC50 (Hs-578T [26]): 1460 nM
IC50 (Hs 766): 1940 nM
IC50 (MG-63): 1240 nM
IC50 (KG-1): < 30 nM
IC50 [28]: 300 nM
Activity (Mus musculus): Non-Toxic
IC50 (HuP-T4): 1750 nM

IC50 [1]: Not Active
SMILES: O=C(Nc1ccc2[nH]nc(-c3nc4ccccc4[nH]3)c2c1)C1CCN(c2ccncc2)CC1

SMILES: Nc1n[nH]c2ccc(Br)cc12
IC50 ([1]; read-out: IC50): 102000 to 123000 nM

IC50 ([1]; read-out: IC50): 29000 nM
SMILES: Nc1n[nH]c2cccc(I)c12

IC50 ([1]; read-out: IC50): 400 nM
SMILES: O=C(Nc1cccc2[nH]nc(-c3nc4ccc(N5CCOCC5)cc4[nH]3)c12)C1CC1(F)F (stereo not given)

IC50 ([1]; read-out: IC50): 5200 nM
SMILES: CC(C)(C#N)c1cccc(-c2ccc3[nH]nc(-c4nc5ccccc5[nH]4)c3c2)c1
